INS-1E ATP HTS – preserves ATP levels in cytokine-treated INS-1E cells | INS-1E cytokine-induced death, ATP luminescence, 48 h; normalised: neutral wells 0, positive control 100 | protection from cytokine-induced ATP loss, % at 10 µM | actives 0.1% (n = 20,000);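 active = mean replicate protection from cytokine-induced ATP loss at least 50% and at least 75% of replicates each reaching 50%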
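Test system: INS-1E rat cells | Quantity: 8000 cells per well | Medium: Phenol-red-free RPMI with 5% fetal bovine serum | Reagent: Cytokine cocktail of IFN-γ, TNF-α and IL-1β | Doses: One compound concentration, pin transfer | Timing: 48 h co-treatment, 10 min post-lysis read | Technique: Luminescent ATP assay (CellTiter-Glo)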
T cruzi HTS – blocks T. cruzi growth inside host cells. intracellular Trypanosoma cruzi in host cells, plate reader. activity score (inhibition), % at 5.01 µM. actives 4.9% (n = 22,000). AID 651903; in the data active = activity score above about 55%;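 note: parasites and compound incubated about four days before reading; 0% = median of neutral control wells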
A1 apoptosis 2 – compounds inhibiting A1, read as caspase activation | AID 2465 | MEF A1-2A-BIM cells, caspase-Glo luminescence, 3 h; percent of clofoctol response, DMSO zero | 24,000 tested, under 10 active | caspase activation, % (concentration not given with the values); in the data active = caspase activation above about 5.9%
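Material: A1-2A-BIM-expressing MEF cells. Buffer or medium: RPMI-1640 plus 10% FBS. Incubation: cells settled overnight, compound exposure 3 h at 37 °C, 5% CO2. Signal: Caspase-Glo 3/7 luminescence, 1 h at room temperature.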
An asterisk follows results filed as active; ? = inconclusive; nt = not tested or not shown. Many of the other results were omitted from the sample, so hits are more common in it than they were.

SMILES	INS-1E ATP HTS	T cruzi HTS	A1 apoptosis 2
Cc1noc(C)c1S(=O)(=O)Nc1ccc2c(c1)CC(=O)N([C@H](C)CO)C[C@@H](C)[C@@H](CN(C)Cc1ccc(C(F)(F)F)cc1)O2	-37	69*	1
COc1ccc(S(=O)(=O)Nc2ccc3c(c2)CC(=O)N([C@H](C)CO)C[C@@H](C)[C@@H](CN(C)Cc2ccc(-c4ccccc4)cc2)O3)cc1	-16	72*	1
C[C@H]1CN([C@@H](C)CO)C(=O)Cc2cc(NC(=O)NC3CCCCC3)ccc2O[C@H]1CN(C)Cc1ccc(-c2ccccc2)cc1	-35	67*	nt
C[C@H](CO)N1C[C@H](C)[C@H](CN(C)C(=O)Nc2ccc(F)cc2)Oc2c(NC(=O)c3ccc(-c4nccs4)cc3)cccc2C1=O	14	-12	nt
C[C@@H]1CN([C@@H](C)CO)C(=O)c2cc(NS(=O)(=O)c3cccs3)ccc2O[C@@H](C)CCCCO[C@H]1CN(C)C(=O)CCCN(C)C	nt	nt	-1
O=C(NO)c1cccc(C(=O)N/N=C/c2cc(O)ccc2O)c1	21	27	-1
O=C(NO)c1cccc(C(=O)N/N=C/c2cccc(Oc3ccccc3)c2)c1	-6	-25	-4
C[C@H](CO)N1C[C@H](C)[C@@H](CN(C)S(=O)(=O)c2ccc(F)cc2)Oc2c(NC(=O)c3nc4ccccc4s3)cccc2C1=O	-13	?	nt
C[C@H](CO)N1C[C@H](C)[C@H](CN(C)S(=O)(=O)c2cccs2)Oc2ncc(C#Cc3ccc(F)cc3)cc2C1=O	nt	65*	nt
COC(=O)CCCCCCC(=O)N/N=C/c1nc[nH]c1C	11	-9	1
C[C@@H]1CN([C@H](C)CO)C(=O)Cc2cc(NS(=O)(=O)c3ccc(Cl)cc3)ccc2O[C@@H]1CN(C)Cc1ccc(Cl)c(Cl)c1	-65	67*	nt
C[C@@H]1CN([C@@H](C)CO)C(=O)Cc2cc(NC(=O)CCCCCC(=O)Nc3ccccc3N)ccc2O[C@@H]1CN(C)CC1CC1	nt	nt	0
C[C@H]1CN([C@@H](C)CO)C(=O)c2cccc(NC(=O)Nc3cccc4ccccc34)c2O[C@H]1CN(C)C(=O)Nc1ccccc1	-10	46	nt
Cc1ccc(S(=O)(=O)Nc2ccc3c(c2)CC(=O)N([C@H](C)CO)C[C@H](C)[C@H](CN(C)Cc2ccc4c(c2)OCO4)O3)cc1	-13	20	2
Cc1cc(C(=O)Nc2cccc3c2O[C@H](CN(C)Cc2ccc(C(F)(F)F)cc2)[C@@H](C)CN([C@H](C)CO)C3=O)n(C)n1	-18	69*	1
COc1ccc(CN(C)C[C@H]2Oc3ccc(NC(=O)NC4CCCCC4)cc3CC(=O)N([C@H](C)CO)C[C@@H]2C)cc1	nt	nt	0
CC1=C(C/C=N/NC(=O)CCCCCC(=O)NO)C(C)(C)CCC1	nt	nt	1
C[C@@H]1CN([C@H](C)CO)C(=O)c2cccc(NC(=O)Nc3cccc4ccccc34)c2O[C@@H]1CN(C)Cc1ccc2c(c1)OCO2	-17	-13	-1
Cc1cccc(CN(C)C[C@@H]2Oc3ncc(-c4cccc(F)c4)cc3C(=O)N([C@H](C)CO)C[C@@H]2C)c1	nt	40	2
Cc1noc(C)c1S(=O)(=O)Nc1ccc2c(c1)C(=O)N([C@H](C)CO)C[C@H](C)[C@H](CN(C)C(=O)Nc1ccc(C(F)(F)F)cc1)O2	nt	73*	nt
C[C@@H]1CN([C@H](C)CO)C(=O)c2cc(NC(=O)Cc3cn(C)c4ccccc34)ccc2O[C@H]1CN(C)S(=O)(=O)c1ccc(Cl)cc1	nt	4	nt
O=C(CCCCCC(=O)N/N=C/c1ccc(O)c2ccccc12)NO	57*	5	0
C[C@H]1CN([C@@H](C)CO)C(=O)c2cccc(NC(=O)CCCCCC(=O)Nc3ccccc3N)c2O[C@@H]1CN(C)S(=O)(=O)c1ccc(Cl)cc1	2	35	0
C[C@@H]1CN([C@@H](C)CO)C(=O)c2cc(NC(=O)Cc3cn(C)c4ccccc34)ccc2O[C@H]1CN(C)Cc1ccncc1	4	6	0
COc1cc2c(cc1OC)CN(C(=O)[C@@H]1[C@H]3C(=O)O[C@H](c4ccccc4)[C@H](c4ccccc4)N3[C@H](c3ccccc3OCCO)[C@@]13C(=O)Nc1ccccc13)CC2	nt	nt	0
SMILES	INS-1E ATP HTS	T cruzi HTS	A1 apoptosis 2
C[C@@H]1CN([C@@H](C)CO)C(=O)Cc2cc(NC(=O)Nc3ccccc3)ccc2O[C@@H]1CN(C)Cc1ccc(-c2ccccc2)cc1	-11	62*	-1
C[C@H](CO)N1C[C@H](C)[C@H](CN(C)Cc2ccc(Oc3ccccc3)cc2)Oc2ccc(NC(=O)Nc3ccccc3)cc2CC1=O	-10	0	nt
Cc1cc(C(=O)Nc2cccc3c2O[C@H](CN(C)Cc2ccc(C(F)(F)F)cc2)[C@H](C)CN([C@@H](C)CO)C3=O)n(C)n1	-3	-4	-2
C[C@@H]1CN([C@H](C)CO)C(=O)Cc2cc(NC(=O)Nc3ccccc3)ccc2O[C@@H]1CN(C)Cc1ccc(Oc2ccccc2)cc1	-69	72*	2
C[C@@H]1CN([C@@H](C)CO)C(=O)Cc2cc(NC(=O)CCC(F)(F)F)ccc2O[C@H]1CN(C)Cc1ccc(-c2ccccc2)cc1	nt	nt	2
COc1cccc(S(=O)(=O)N(C)C[C@@H]2Oc3ncc(-c4cc5ccccc5o4)cc3C(=O)N([C@H](C)CO)C[C@@H]2C)c1	nt	53	nt
C[C@@H]1CN([C@H](C)CO)C(=O)Cc2cc(NC(=O)Nc3ccccc3)ccc2O[C@H]1CN(C)Cc1ccc2c(c1)OCO2	-6	-9	-1
C[C@H](CO)N1C[C@H](C)[C@@H](CN(C)Cc2ccc(C(=O)O)cc2)Oc2c(NC(=O)Nc3ccc(C(F)(F)F)cc3)cccc2C1=O	6	-12	2
O=C(O)CCCCCCC(=O)N/N=C/c1ccc(CO)o1	2	-13	1
C[C@@H]1CN([C@H](C)CO)C(=O)c2cc(NS(=O)(=O)c3ccccc3)ccc2O[C@H]1CN(C)C(=O)Nc1ccc(C(F)(F)F)cc1	-4	4	1
C[C@@H]1CN([C@@H](C)CO)C(=O)Cc2cc(NC(=O)Nc3ccc(C(F)(F)F)cc3)ccc2O[C@@H]1CN(C)C(=O)Nc1ccc(C(F)(F)F)cc1	-11	76*	1
C[C@@H]1CCCCO[C@@H](CN(C)C(=O)Nc2ccc(C(F)(F)F)cc2)[C@@H](C)CN([C@H](C)CO)C(=O)c2cc(NC(=O)Nc3ccc4c(c3)OCO4)ccc2O1	4	67*	1
C[C@@H]1CN([C@H](C)CO)C(=O)Cc2cc(NC(=O)Nc3ccc(C(F)(F)F)cc3)ccc2O[C@@H]1CN(C)S(=O)(=O)c1ccc(F)cc1	-9	72*	0
CC(C)=CCC[C@H](C)C/C=N/NC(=O)CCCCCCC(=O)O	0	-14	0
COc1ccc(S(=O)(=O)Nc2ccc3c(c2)CC(=O)N([C@@H](C)CO)C[C@@H](C)[C@@H](CN(C)Cc2ccc4c(c2)OCO4)O3)cc1	-4	4	0
Cc1ccc(S(=O)(=O)Nc2ccc3c(c2)CC(=O)N([C@H](C)CO)C[C@@H](C)[C@@H](CN(C)Cc2ccc(Oc4ccccc4)cc2)O3)cc1	-22	65*	nt
C[C@H](CO)N1C[C@H](C)[C@H](CN(C)Cc2ccc(C(=O)Nc3ccccc3N)cc2)Oc2ccc(NC(=O)Nc3ccc4c(c3)OCO4)cc2C1=O	-3	74*	0

Bioassay records deposited in PubChem by Broad Institute.
